Experimental data taken from ChEMBL document CHEMBL1138398, “Design and synthesis of novel bis(L-amino acid) ester prodrugs of 9-[2-(phosphonomethoxy)ethyl]adenine (PMEA) with improved anti-HBV activity” (Bioorg Med Chem Lett, 2007).

How the values were obtained:
HepG2 = assay: Cytotoxicity against HepG2 2.2.15 cells; type: functional; conditions: Homo sapiens
Method in brief: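 HepG2 2.2.15 cells exposed to compound; CC50 defined as the concentration causing 50% extinction of the cells.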

[1] = Selectivity index, ratio of CC50 for HepG2 2.2.15 cells to EC50 for HBV; type: functional
Method in brief: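 In HepG2 2.2.15 cells: SI calculated as CC50 (50% extinction of the cells) divided by EC50 (50% inhibition of cytoplasmic HBV-DNA synthesis).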

Hepatitis B virus = assay: Antiviral activity against HBV assessed as inhibition of cytoplasmic HBV-DNA synthesis; type: functional, organism-based
Method in brief: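 Run in HepG2 2.2.15 cells; EC50 taken as the concentration giving 50% inhibition of cytoplasmic HBV-DNA synthesis.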

[2] = Metabolic stability assessed as half life in human plasma; type: ADME, cell-free

For `CC(C)C[C@H](N)C(=O)SCCOP(=O)(COCCn1cnc2c(N)ncnc21)OCCSC(=O)[C@@H](N)CC(C)C.Cl`, the CC50 (HepG2) was 3410 µM, the “Ratio CC50/EC50” value [1] was 16129 and the EC50 (Hepatitis B virus) was 0.211 µM.
In the case of `CC(C)[C@H](N)C(=O)OCOP(=O)(COCCn1cnc2c(N)ncnc21)OCOC(=O)[C@@H](N)C(C)C.Cl`, the CC50 (HepG2) is reported as 3380 µM, the “Ratio CC50/EC50” value [1] is reported as 11094 and the EC50 (Hepatitis B virus) is reported as 0.304 µM.
With `Cl.Nc1ncnc2c1ncn2CCOCP(=O)(OCCOC(=O)[C@@H](N)Cc1ccccc1)OCCOC(=O)[C@@H](N)Cc1ccccc1` the CC50 (HepG2) was 2590 µM, the “Ratio CC50/EC50” value [1] was 8354 and the EC50 (Hepatitis B virus) was 0.311 µM. The half-life [2] was 0.25 h.
For `CC(C)(C)C(=O)OCOP(=O)(COCCn1cnc2c(N)ncnc21)OCOC(=O)C(C)(C)C.Cl`, the CC50 (HepG2) was 540 µM, the “Ratio CC50/EC50” value [1] was 1044 and the EC50 (Hepatitis B virus) was 0.517 µM. The half-life [2] was 0.75 h.
In the case of `Cl.Nc1ccn([C@@H]2CS[C@H](CO)O2)c(=O)n1`, the CC50 (HepG2) is reported as 230 µM, the “Ratio CC50/EC50” value [1] is reported as 2850 and the EC50 (Hepatitis B virus) is reported as 0.0807 µM.
With `CC(C)[C@H](N)C(=O)OCCOP(=O)(COCCn1cnc2c(N)ncnc21)OCCOC(=O)[C@@H](N)C(C)C.Cl` the CC50 (HepG2) was 2590 µM, the “Ratio CC50/EC50” value [1] was 1974 and the EC50 (Hepatitis B virus) was 1.31 µM. For the same molecule, the half-life [2] was 2 h.
With `Cl.Nc1ncnc2c1ncn2CCOCP(=O)(OCOC(=O)[C@@H](N)Cc1ccccc1)OCOC(=O)[C@@H](N)Cc1ccccc1` the “Ratio CC50/EC50” value [1] was 23312 and the EC50 (Hepatitis B virus) was 0.659 µM.
In the case of `CC(C)[C@H](N)C(=O)SCCOP(=O)(COCCn1cnc2c(N)ncnc21)OCCSC(=O)[C@@H](N)C(C)C.Cl`, the “Ratio CC50/EC50” value [1] is reported as 38167 and the EC50 (Hepatitis B virus) is reported as 0.752 µM.
For `C[C@H](N)C(=O)OCCOP(=O)(COCCn1cnc2c(N)ncnc21)OCCOC(=O)[C@H](C)N.Cl`, the CC50 (HepG2) was 1840 µM, the “Ratio CC50/EC50” value [1] was 146 and the EC50 (Hepatitis B virus) was 12.5 µM.
With `CC(C)C[C@H](N)C(=O)OCOP(=O)(COCCn1cnc2c(N)ncnc21)OCOC(=O)[C@@H](N)CC(C)C.Cl` the CC50 (HepG2) was 8560 µM, the “Ratio CC50/EC50” value [1] was 25111 and the EC50 (Hepatitis B virus) was 0.341 µM.
For `CC(C)C[C@H](N)C(=O)OCCOP(=O)(COCCn1cnc2c(N)ncnc21)OCCOC(=O)[C@@H](N)CC(C)C.Cl`, the CC50 (HepG2) was 6640 µM, the “Ratio CC50/EC50” value [1] was 69523 and the EC50 (Hepatitis B virus) was 0.0952 µM. For the same molecule, the half-life [2] was 4.5 h.
For `Cl.Nc1ncnc2c1ncn2CCOCP(=O)(OCCSC(=O)[C@@H](N)Cc1ccccc1)OCCSC(=O)[C@@H](N)Cc1ccccc1`, the “Ratio CC50/EC50” value [1] was 52727 and the EC50 (Hepatitis B virus) was 0.208 µM.
In the case of `C[C@H](N)C(=O)SCCOP(=O)(COCCn1cnc2c(N)ncnc21)OCCSC(=O)[C@H](C)N.Cl`, the CC50 (HepG2) is reported as 2420 µM, the “Ratio CC50/EC50” value [1] is reported as 1548 and the EC50 (Hepatitis B virus) is reported as 1.56 µM.
In the case of `Cl.NCC(=O)SCCOP(=O)(COCCn1cnc2c(N)ncnc21)OCCSC(=O)CN`, the CC50 (HepG2) is reported as 259 µM, the “Ratio CC50/EC50” value [1] is reported as 25 and the EC50 (Hepatitis B virus) is reported as 10.2 µM.
